Laboratory results published in paper PMC9321963 (Birth Defects Research, 2022).

Assays:
[1] = Toxicokinetics, rat DRF EFD study; format: in vivo; settings: for AUC(0-t) / Cmax / Tmax: female, Sprague-Dawley (Crl:CD SD), rat, plasma, po, 60 mg/kg/day, rat DRF EFD, 60 mg/kg/day oral; for Cmax: C max; for Tmax: T max
[2] = Toxicokinetics, rat main EFD study; format: in vivo; settings: for Tmax / AUC(0-t) / Cmax: female, Sprague-Dawley (Crl:CD SD), rat, plasma, po; for AUC(0-t) / Cmax: rat main EFD; for Cmax: C max
[3] = Toxicokinetics, rat investigative EFD study; format: in vivo; settings: for Tmax / AUC(0-t) / Cmax: female, rat, plasma, po; for AUC(0-t) / Cmax: rat investigative EFD; for Cmax: C max
[4] = Toxicokinetics, rabbit DRF EFD study; settings: female, in vivo
[5] = Rat main embryofetal developmental toxicity study; format: in vivo; settings: female, Sprague-Dawley, rat, in vivo, oral, maternal NOAEL, rat main EFD
How it was run: (§1)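 GLP main study following ICH S5(R2): 24 time-mated naïve Crl:CD SD females per group (plug day = GD0) given 2, 6 or 20 mg/kg/day orally once daily GD6–GD17. Vehicle was 20% w/w Kolliphor HS 15 / 50% w/w PEG 400 in water, with the compound suspended in it. Necropsy followed CO2 euthanasia on GD21. Maternal body weight, weight gain, food intake, pregnancy status, corpora lutea, postimplantation loss and live fetuses were recorded. Fetal weight, external, visceral and skeletal examinations were done.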

pregnant rats = assay: Rat main embryofetal developmental toxicity study; format: in vivo; settings: for food consumption, % of control / maternal weight gain, % of control: GD6 to GD9
How it was run: as §1

pregnant rabbits = assay: Rabbit EFD studies; format: in vivo
TSF1 = TSF1 (Homo sapiens, UniProt O75716); assay: ADP-Glo Kinase Assay, TSF1; format: biochemical
Chain of TSF1 (O75716 whole entry): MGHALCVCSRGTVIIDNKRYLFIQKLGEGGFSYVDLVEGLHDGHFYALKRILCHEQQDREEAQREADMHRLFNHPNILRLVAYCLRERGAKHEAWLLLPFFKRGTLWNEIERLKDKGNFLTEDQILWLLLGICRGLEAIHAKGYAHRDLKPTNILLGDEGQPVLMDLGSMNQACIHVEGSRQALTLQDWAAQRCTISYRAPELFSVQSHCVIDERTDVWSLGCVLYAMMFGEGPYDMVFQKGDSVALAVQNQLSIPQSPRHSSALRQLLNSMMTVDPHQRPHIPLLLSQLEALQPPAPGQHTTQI

PI3Kδ = PI3Kδ (Homo sapiens, UniProt O00329); assay: ADP-Glo Kinase Assay, PI3Kδ; format: biochemical
Chain of PI3Kδ (O00329 whole entry): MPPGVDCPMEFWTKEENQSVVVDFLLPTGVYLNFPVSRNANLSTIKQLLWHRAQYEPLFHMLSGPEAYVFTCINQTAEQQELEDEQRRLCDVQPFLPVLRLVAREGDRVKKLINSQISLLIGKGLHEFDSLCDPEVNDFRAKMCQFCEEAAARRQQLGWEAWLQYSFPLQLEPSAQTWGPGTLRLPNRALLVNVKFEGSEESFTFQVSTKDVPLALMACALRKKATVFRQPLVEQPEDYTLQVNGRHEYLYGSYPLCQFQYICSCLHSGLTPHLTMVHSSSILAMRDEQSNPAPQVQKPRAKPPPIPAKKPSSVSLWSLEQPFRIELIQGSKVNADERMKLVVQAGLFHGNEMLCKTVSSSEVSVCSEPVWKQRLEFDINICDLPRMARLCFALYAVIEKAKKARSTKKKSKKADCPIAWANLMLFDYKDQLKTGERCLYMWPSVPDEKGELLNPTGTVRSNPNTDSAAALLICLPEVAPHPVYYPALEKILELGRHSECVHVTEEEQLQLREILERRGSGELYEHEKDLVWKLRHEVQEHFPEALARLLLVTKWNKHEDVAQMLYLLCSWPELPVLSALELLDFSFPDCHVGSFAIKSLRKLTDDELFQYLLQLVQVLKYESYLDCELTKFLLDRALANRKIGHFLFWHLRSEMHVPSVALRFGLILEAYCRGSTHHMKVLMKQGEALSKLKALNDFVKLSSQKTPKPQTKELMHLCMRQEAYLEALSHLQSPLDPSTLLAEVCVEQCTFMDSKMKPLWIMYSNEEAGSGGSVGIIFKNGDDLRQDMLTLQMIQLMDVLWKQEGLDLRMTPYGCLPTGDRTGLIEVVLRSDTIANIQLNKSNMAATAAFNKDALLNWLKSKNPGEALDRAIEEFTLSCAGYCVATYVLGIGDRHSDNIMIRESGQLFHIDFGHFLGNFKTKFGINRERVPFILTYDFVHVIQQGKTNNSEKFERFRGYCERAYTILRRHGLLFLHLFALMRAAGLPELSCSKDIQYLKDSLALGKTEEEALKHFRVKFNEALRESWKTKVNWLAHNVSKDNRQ
Chain of PI3Kδ (P27986 whole entry partner): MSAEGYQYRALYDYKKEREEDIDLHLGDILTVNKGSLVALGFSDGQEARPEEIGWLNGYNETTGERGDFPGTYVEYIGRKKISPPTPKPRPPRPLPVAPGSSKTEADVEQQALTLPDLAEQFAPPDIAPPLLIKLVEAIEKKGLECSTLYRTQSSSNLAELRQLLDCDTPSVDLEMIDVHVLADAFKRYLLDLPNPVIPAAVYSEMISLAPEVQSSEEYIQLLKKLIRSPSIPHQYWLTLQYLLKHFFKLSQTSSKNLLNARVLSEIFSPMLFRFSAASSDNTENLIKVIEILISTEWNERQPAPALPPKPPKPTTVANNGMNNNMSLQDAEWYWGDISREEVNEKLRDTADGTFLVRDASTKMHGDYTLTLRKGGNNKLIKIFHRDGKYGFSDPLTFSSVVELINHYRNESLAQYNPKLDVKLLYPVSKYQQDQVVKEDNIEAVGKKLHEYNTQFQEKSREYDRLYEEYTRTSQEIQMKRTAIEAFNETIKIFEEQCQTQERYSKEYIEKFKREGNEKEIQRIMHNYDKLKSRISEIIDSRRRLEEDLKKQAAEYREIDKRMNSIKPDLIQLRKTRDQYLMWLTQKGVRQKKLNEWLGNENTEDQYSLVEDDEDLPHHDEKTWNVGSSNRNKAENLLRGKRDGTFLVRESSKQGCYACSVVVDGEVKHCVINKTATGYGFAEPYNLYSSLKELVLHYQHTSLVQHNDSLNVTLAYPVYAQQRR

[6] = molecular target: All other off‐targets including kinases tested; assay: In vitro off-target and kinase panels, all other targets; format: biochemical; settings: read-out: IC50s, all other off‐targets including kinases tested, human
PI4Kβ = PI4Kβ (Homo sapiens, UniProt Q9UBF8); settings: chemoproteomic profiling, ref Paquet et al., [2017]; cited from earlier work
Chain of PI4Kβ (Q9UBF8 whole entry): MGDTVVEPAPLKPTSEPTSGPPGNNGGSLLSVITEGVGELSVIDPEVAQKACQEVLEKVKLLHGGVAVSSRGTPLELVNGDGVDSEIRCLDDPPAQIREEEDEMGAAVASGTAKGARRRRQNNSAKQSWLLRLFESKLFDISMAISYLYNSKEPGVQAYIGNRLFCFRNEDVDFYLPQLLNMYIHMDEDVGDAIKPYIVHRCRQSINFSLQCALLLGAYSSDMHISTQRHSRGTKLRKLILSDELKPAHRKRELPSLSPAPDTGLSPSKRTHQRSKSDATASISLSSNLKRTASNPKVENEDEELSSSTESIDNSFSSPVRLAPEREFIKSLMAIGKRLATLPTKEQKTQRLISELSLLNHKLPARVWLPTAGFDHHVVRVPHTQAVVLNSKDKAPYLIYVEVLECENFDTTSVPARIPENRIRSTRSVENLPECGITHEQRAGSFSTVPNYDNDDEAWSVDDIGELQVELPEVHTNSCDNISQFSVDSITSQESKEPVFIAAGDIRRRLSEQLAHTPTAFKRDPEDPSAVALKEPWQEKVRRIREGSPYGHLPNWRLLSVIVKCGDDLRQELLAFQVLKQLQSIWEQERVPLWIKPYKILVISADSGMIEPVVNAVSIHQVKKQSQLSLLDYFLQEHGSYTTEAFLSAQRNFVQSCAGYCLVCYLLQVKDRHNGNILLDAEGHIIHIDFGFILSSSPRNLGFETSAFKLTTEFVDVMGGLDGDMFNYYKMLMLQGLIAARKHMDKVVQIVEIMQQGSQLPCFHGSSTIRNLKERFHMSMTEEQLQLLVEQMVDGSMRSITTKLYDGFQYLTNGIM

PI4Kα = PI4Kα (Homo sapiens, UniProt P42356); settings: chemoproteomic profiling, ref Paquet et al., [2017]; cited from earlier work
Chain of PI4Kα (P42356 whole entry): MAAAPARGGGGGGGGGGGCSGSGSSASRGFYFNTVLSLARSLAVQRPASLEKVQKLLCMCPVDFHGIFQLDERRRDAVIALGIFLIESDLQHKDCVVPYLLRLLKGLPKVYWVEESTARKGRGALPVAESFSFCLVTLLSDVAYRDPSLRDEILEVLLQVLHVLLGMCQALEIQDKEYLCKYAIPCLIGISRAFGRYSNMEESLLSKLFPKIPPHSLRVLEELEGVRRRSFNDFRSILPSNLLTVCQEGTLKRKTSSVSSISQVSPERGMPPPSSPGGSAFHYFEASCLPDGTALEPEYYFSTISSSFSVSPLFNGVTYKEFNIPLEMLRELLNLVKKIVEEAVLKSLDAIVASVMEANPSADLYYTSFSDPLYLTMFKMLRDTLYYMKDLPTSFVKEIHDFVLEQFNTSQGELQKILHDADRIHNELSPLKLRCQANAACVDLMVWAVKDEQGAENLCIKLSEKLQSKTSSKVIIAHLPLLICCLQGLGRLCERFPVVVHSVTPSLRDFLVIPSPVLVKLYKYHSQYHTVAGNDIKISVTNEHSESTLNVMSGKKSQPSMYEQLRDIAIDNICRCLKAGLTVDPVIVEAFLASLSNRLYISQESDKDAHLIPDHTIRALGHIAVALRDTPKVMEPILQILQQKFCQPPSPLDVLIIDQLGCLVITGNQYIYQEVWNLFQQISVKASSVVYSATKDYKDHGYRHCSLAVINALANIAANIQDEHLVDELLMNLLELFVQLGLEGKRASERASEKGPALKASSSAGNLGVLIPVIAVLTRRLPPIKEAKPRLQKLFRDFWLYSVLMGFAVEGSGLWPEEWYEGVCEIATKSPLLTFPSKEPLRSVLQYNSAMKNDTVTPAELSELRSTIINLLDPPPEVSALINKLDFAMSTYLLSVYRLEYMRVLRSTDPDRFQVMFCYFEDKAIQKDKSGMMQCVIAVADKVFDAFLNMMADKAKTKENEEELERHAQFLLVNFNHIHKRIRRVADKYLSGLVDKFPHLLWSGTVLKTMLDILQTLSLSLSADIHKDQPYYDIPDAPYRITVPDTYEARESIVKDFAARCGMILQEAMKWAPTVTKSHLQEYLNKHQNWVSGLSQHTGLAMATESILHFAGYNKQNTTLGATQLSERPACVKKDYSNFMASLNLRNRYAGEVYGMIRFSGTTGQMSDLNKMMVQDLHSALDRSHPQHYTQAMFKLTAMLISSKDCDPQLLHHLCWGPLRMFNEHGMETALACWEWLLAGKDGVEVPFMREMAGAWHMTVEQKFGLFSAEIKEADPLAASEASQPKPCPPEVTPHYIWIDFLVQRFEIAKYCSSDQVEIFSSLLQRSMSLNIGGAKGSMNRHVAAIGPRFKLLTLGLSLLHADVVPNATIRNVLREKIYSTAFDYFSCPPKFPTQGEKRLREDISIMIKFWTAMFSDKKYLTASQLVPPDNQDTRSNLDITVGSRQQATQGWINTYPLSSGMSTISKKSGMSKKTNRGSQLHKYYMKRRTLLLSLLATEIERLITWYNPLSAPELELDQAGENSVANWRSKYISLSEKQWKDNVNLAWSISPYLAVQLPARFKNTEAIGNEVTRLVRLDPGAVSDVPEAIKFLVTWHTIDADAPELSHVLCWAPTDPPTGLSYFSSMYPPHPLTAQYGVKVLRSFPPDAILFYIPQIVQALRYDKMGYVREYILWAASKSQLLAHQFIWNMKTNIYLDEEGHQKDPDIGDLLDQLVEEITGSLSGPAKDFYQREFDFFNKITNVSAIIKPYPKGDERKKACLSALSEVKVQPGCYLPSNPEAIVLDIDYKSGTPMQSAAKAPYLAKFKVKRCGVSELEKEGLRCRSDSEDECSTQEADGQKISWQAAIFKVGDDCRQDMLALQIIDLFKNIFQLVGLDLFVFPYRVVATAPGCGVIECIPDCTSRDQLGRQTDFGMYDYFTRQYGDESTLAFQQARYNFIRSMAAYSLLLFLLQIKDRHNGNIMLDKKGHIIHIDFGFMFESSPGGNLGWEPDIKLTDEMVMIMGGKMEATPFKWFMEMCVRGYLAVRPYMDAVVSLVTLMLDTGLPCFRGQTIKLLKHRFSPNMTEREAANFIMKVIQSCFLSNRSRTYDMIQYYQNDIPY

[7] = 2 mg/kg/day, 2 mg/kg/day oral, GD6
[8] = 2 mg/kg/day, 2 mg/kg/day oral, GD17
[9] = 6 mg/kg/day, 6 mg/kg/day oral, GD6
[10] = 6 mg/kg/day, 6 mg/kg/day oral, GD17
[11] = 20 mg/kg/day, 20 mg/kg/day oral, GD6
[12] = 20 mg/kg/day, 20 mg/kg/day oral, GD17
[13] = Sprague-Dawley (Crl: OFA SD), 40 mg/kg/day, 40 mg/kg/day oral, GD6
[14] = Sprague-Dawley (Crl: OFA SD), 40 mg/kg/day, 40 mg/kg/day oral, GD17
[15] = Sprague-Dawley, 20 mg/kg/day, 20 mg/kg/day oral, GD6
[16] = Sprague-Dawley, 20 mg/kg/day, 20 mg/kg/day oral, GD17
[17] = rat main EFD, 2 mg/kg/day GD6-GD17
[18] = rat main EFD, 6 mg/kg/day GD6-GD17
[19] = rat main EFD, 20 mg/kg/day GD6-GD17

With `CS(=O)(=O)c1ccc(-c2cnc(N)c(-c3ccc(C(F)(F)F)nc3)c2)cc1` [MMV390048] the “maximum concentrations achieved in vivo, free” value ([1]; across rat EFD in vivo studies) was 8 µM, the AUC(0-t) ([1]; GD6) was 229000 ng·h/mL and the AUC(0-t) ([1]; GD17) was 361000 ng·h/mL. It also gave a Cmax ([1]; GD6) of 15600 ng/mL, a Cmax ([1]; GD17) of 21300 ng/mL and a Tmax ([1]; GD6) of 8 h. The Tmax ([1]; GD17) was 4 h, the “Maximum exposure (free)” value ([1]; rat DRF EFD KIT, GD17, 60 mg/kg, 4 hr post dose) was 8 μM/L and the Tmax ([2]; 2 mg/kg/day) was 2 h. The AUC(0-t) [2, 7] was 3750 ng·h/mL, the AUC(0-t) [2, 8] was 3770 ng·h/mL and the Cmax [2, 7] was 680 ng/mL. The Cmax [2, 8] was 681 ng/mL, the Tmax ([2]; 6 mg/kg/day) was 2 h and the AUC(0-t) [2, 9] was 19600 ng·h/mL. It also gave an AUC(0-t) [2, 10] of 21400 ng·h/mL, a Cmax [2, 9] of 1380 ng/mL and a Cmax [2, 10] of 1600 ng/mL. It also gave a Tmax ([2]; 20 mg/kg/day) of 4 h, an AUC(0-t) [2, 11] of 70000 ng·h/mL and an AUC(0-t) [2, 12] of 74400 ng·h/mL. The Cmax [2, 11] was 4950 ng/mL, the Cmax [2, 12] was 5190 ng/mL and the “Maximum exposure (free)” value ([2]; rat EFD main KIT, GD17, 20 mg/kg, 4 hr post dose) was 2 μM/L. The Tmax ([3]; Sprague-Dawley (Crl: OFA SD), 40 mg/kg/day) was 7 h, the AUC(0-t) [3, 13] was 213000 ng·h/mL and the AUC(0-t) [3, 14] was 310000 ng·h/mL. It also gave a Cmax [3, 13] of 11300 ng/mL, a Cmax [3, 14] of 17100 ng/mL and a Tmax ([3]; Sprague-Dawley, 20 mg/kg/day) of 7 h. It also gave an AUC(0-t) [3, 15] of 92900 ng·h/mL, an AUC(0-t) [3, 16] of 134000 ng·h/mL and a Cmax [3, 15] of 5230 ng/mL. The Cmax [3, 16] was 7550 ng/mL, the “Maximum exposure (free)” value ([3]; rat investigational EFD CRL, GD17, 40 mg/kg, 7 hr post dose) was 6.5 μM/L and the AUC(0-t) ([4]; 1 mg/kg/day) was 3750 ng·h/mL. The Cmax ([4]; 1 mg/kg/day) was 267 ng/mL, the Tmax ([4]; 1 mg/kg/day) was 2 h and the AUC(0-t) ([4]; 3 mg/kg/day) was 14900 ng·h/mL. It also gave a Cmax ([4]; 3 mg/kg/day) of 857 ng/mL, a Tmax ([4]; 3 mg/kg/day) of 4 h and an AUC(0-t) ([4]; 10 mg/kg/day) of 64500 ng·h/mL. For the same molecule, the Cmax ([4]; 10 mg/kg/day) was 3790 ng/mL, the Tmax ([4]; 10 mg/kg/day) was 4 h and the NOAEL [5] was 2 mg/kg/day. For the same molecule, the Developmental safety margins (pregnant rats; rat NOAEL of 6 mg/kg/day vs observed clinical PK data, human volunteers and patients) was under 1, the “Female with viable fetuses” value (pregnant rats; [17]) was 22/22 and the “Postimplantation loss (%)” value (pregnant rats; [17]) was 6.9%. For the same molecule, the “Edema, fetuses with malformation/total fetuses examined” value (pregnant rats; [18]) was 1/336, the “Edema, litters with malformation/total litters examined” value (pregnant rats; [18]) was 1/23 and the “Female with viable fetuses” value (pregnant rats; [18]) was 23/23. The “Postimplantation loss (%)” value (pregnant rats; [18]) was 3.5%, the “food consumption, % of control” value (pregnant rats; rat main EFD, 6 mg/kg/day) was 8.9 % of control and the “maternal weight gain, % of control” value (pregnant rats; rat main EFD, 6 mg/kg/day) was 20.2 % of control. For the same molecule, the “Female with viable fetuses” value (pregnant rats; [19]) was 22/22, the “Hernias, fetuses with malformation/total fetuses examined” value (pregnant rats; [19]) was 1/154 and the “Hernias, litters with malformation/total litters examined” value (pregnant rats; [19]) was 1/22. The “Postimplantation loss (%)” value (pregnant rats; [19]) was 2.9%, the “food consumption, % of control” value (pregnant rats; rat main EFD, 20 mg/kg/day) was 11.5 % of control and the “maternal weight gain, % of control” value (pregnant rats; rat main EFD, 20 mg/kg/day) was 41.1 % of control. For the same molecule, the “embryofetal developmental toxicity signals” value (pregnant rabbits) was “no signals of concern”, the IC50 (TSF1) was 7.3 µM and the IC50 (PI3Kδ) was 8.1 µM. The IC50 [6] was at least 20 µM, the “binding to human PI4Kβ” value (PI4Kβ) was “no binding” and the “binding to human PI4Kα” value (PI4Kα) was “no binding”.
